# Measurements reported in ChEMBL document CHEMBL3421560, “Search for factors affecting antibacterial activity and toxicity of 1,2,4-triazole-ciprofloxacin hybrids” (Eur J Med Chem, 2015).
# Assays:
# Staphylococcus aureus [1] = experiment: Antimicrobial activity against methicillin-susceptible Staphylococcus aureus ATCC 25923 after 18 hrs by broth microdilution method; assay type: functional; conditions: ATCC 25923, 18 h
# Staphylococcus aureus [2] = experiment: Antimicrobial activity against methicillin-susceptible Staphylococcus aureus ATCC 6538 after 18 hrs by broth microdilution method; assay type: functional; conditions: ATCC 6538, 18 h
# Staphylococcus aureus [3] = experiment: Antimicrobial activity against Staphylococcus aureus Microbank 14001 after 18 hrs by broth microdilution method; assay type: functional; conditions: Microbank 14001, 18 h
# [4] = test system: Staphylococcus epidermidis; experiment: Antimicrobial activity against Staphylococcus epidermidis ATCC 12228 after 18 hrs by broth microdilution method; assay type: functional; conditions: ATCC 12228, 18 h
# Bacillus subtilis = experiment: Antimicrobial activity against Bacillus subtilis […] after 18 hrs by broth microdilution method; assay type: functional
# Bacillus cereus = experiment: Antimicrobial activity against Bacillus cereus ATCC 10876 after 18 hrs by broth microdilution method; assay type: functional; conditions: ATCC 10876, 18 h
# Micrococcus luteus = experiment: Antimicrobial activity against Micrococcus luteus ATCC 10240 after 18 hrs by broth microdilution method; assay type: functional; conditions: ATCC 10240, 18 h
# Staphylococcus aureus [5] = experiment: Ratio of MBC for methicillin-susceptible Staphylococcus aureus ATCC 25923 to MIC for methicillin-susceptible Staphylococcus aureus ATCC 25923; assay type: functional
# How it was run: (§1)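 MBC taken as lowest concentration giving >99.9% CFU reduction of the initial inoculum; value is MBC divided by MIC for the same strain.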
# Staphylococcus aureus [6] = experiment: Ratio of MBC for methicillin-susceptible Staphylococcus aureus ATCC 6538 to MIC for methicillin-susceptible Staphylococcus aureus ATCC 6538; assay type: functional; how it was run: as §1
# Staphylococcus aureus [7] = experiment: Ratio of MBC for Staphylococcus aureus Microbank 14001 to MIC for Staphylococcus aureus Microbank 14001; assay type: functional; how it was run: as §1
# Escherichia coli = experiment: Antimicrobial activity against Escherichia coli ATCC 25922 after 18 hrs by broth microdilution method; assay type: functional; conditions: ATCC 25922, 18 h
# Klebsiella pneumoniae = experiment: Antimicrobial activity against Klebsiella pneumoniae ATCC 13883 after 18 hrs by broth microdilution method; assay type: functional; conditions: ATCC 13883, 18 h
# Proteus mirabilis = experiment: Antimicrobial activity against Proteus mirabilis ATCC 12453 after 18 hrs by broth microdilution method; assay type: functional; conditions: ATCC 12453, 18 h
# Pseudomonas aeruginosa = experiment: Antimicrobial activity against Pseudomonas aeruginosa ATCC 9027 after 18 hrs by broth microdilution method; assay type: functional; conditions: ATCC 9027, 18 h
# HEK293 = experiment: Cytotoxicity against HEK293 cells after 72 hrs by MTT assay; assay type: cell-based; conditions: Homo sapiens, HEK293, 48 h; in the assay text read “48 hrs” for “72 hrs”
# How it was run: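 HEK-293 (ATCC CRL-1573) in MEM with 10% FBS plus penicillin/streptomycin, seeded 3 x 10^5 cells/well, 24 h at 37 °C, 5% CO2. Treated with compounds diluted from 50 mg/mL DMSO stock into medium with 2% FBS for 48 h. Viability by MTT formazan readout; EC50 relative to control cells, mean ± SD of three independent experiments.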
SMILES,MIC (Staphylococcus aureus [1]) [µM],MIC (Staphylococcus aureus [2]) [µM],MIC (Staphylococcus aureus [3]) [µM],MIC [4] [µM],MIC (Bacillus subtilis) [µM],MIC (Bacillus cereus) [µM],MIC (Micrococcus luteus) [µM],MIC (Escherichia coli) [µM],MIC (Klebsiella pneumoniae) [µM],MIC (Proteus mirabilis) [µM],MIC (Pseudomonas aeruginosa) [µM],Ratio (Staphylococcus aureus [5]),Ratio (Staphylococcus aureus [6]),Ratio (Staphylococcus aureus [7]),EC50 (HEK293) [µM]
CN[C@H](CC(C)C)C(=O)N[C@H]1C(=O)N[C@@H](CC(N)=O)C(=O)N[C@H]2C(=O)N[C@H]3C(=O)N[C@H](C(=O)N[C@H](C(=O)O)c4cc(O)cc(O)c4-c4cc3ccc4O)[C@H](O)c3ccc(c(Cl)c3)Oc3cc2cc(c3O[C@@H]2O[C@H](CO)[C@@H](O)[C@H](O)[C@H]2O[C@H]2C[C@](C)(N)[C@H](O)[C@H](C)O2)Oc2ccc(cc2Cl)[C@H]1O [VANCOMYCIN],–,–,0.68,–,–,–,–,–,–,–,–,–,–,–,–
O=C(O)c1cn(C2CC2)c2cc(N3CCN(Cn4nc(-c5cccc(O)c5)n(-c5ccccc5)c4=S)CC3)c(F)cc2c1=O,0.8,0.39,0.39,0.19,0.098,0.19,1.6,0.012,0.049,0.024,0.19,<=4,<=4,<=4,140
O=C(O)c1cn(C2CC2)c2cc(N3CCN(Cn4nc(-c5ccccc5O)n(-c5ccc(F)cc5)c4=S)CC3)c(F)cc2c1=O,1.55,0.38,0.19,0.38,0.19,0.19,3.09,0.011,0.048,0.024,0.095,<=4,<=4,<=4,–
O=C(O)c1cn(C2CC2)c2cc(N3CCN(Cn4nc(-c5cccc(O)c5)n(Cc5ccc(Cl)cc5)c4=S)CC3)c(F)cc2c1=O,1.48,1.48,1.48,0.18,0.18,0.18,2.95,0.023,0.18,0.023,0.36,<=4,<=4,<=4,–
O=C(O)c1cn(C2CC2)c2cc(N3CCN(Cn4nc(-c5ccc(O)cc5)n(-c5ccc(Cl)cc5)c4=S)CC3)c(F)cc2c1=O,0.76,0.37,0.093,0.18,0.046,0.18,1.51,0.011,0.093,0.012,0.18,<=4,<=4,<=4,–

# More lines, main results first:
MIC (Staphylococcus aureus [1]) [µM],MIC (Staphylococcus aureus [2]) [µM],MIC (Staphylococcus aureus [3]) [µM],MIC [4] [µM],MIC (Bacillus subtilis) [µM],MIC (Bacillus cereus) [µM],MIC (Micrococcus luteus) [µM],MIC (Escherichia coli) [µM],MIC (Klebsiella pneumoniae) [µM],MIC (Proteus mirabilis) [µM],MIC (Pseudomonas aeruginosa) [µM],SMILES,Ratio (Staphylococcus aureus [5]),Ratio (Staphylococcus aureus [6]),Ratio (Staphylococcus aureus [7]),EC50 (HEK293) [µM]
0.38,0.19,0.19,0.096,0.048,0.096,1.56,0.006,0.048,0.012,0.19,O=C(O)c1cn(C2CC2)c2cc(N3CCN(Cn4nc(-c5cccc(O)c5)n(Cc5ccccc5)c4=S)CC3)c(F)cc2c1=O,<=4,<=4,<=4,–
0.74,0.37,0.093,0.19,0.37,0.19,1.52,0.006,0.093,0.047,0.19,COc1ccc(-n2c(-c3cccc(O)c3)nn(CN3CCN(c4cc5c(cc4F)c(=O)c(C(=O)O)cn5C4CC4)CC3)c2=S)cc1,<=4,<=4,<=4,114
0.38,0.19,0.38,0.38,0.048,0.19,1.56,0.006,0.096,0.024,0.096,O=C(O)c1cn(C2CC2)c2cc(N3CCN(Cn4nc(-c5ccccc5O)n(Cc5ccccc5)c4=S)CC3)c(F)cc2c1=O,<=4,<=4,<=4,69.1
